Assay outcomes from PubChem.
Rows were chosen to be rich in hits. Some 3.8% of all compounds tested hit in one or more screens of this group.
B2AR ag – beta2AR agonists driving receptor internalization, primary screen, cell-based, FAP fluorogen, flow cytometry. Am2.2-beta2AR cells. response, % (concentration not given with the values). hit rate 0.43% among 340,000;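 active = response above a set limit, near 3 SD of response in nonfluorescent compounds, cut at about 42% in these data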
Target sequence (P07550 whole entry, looked up): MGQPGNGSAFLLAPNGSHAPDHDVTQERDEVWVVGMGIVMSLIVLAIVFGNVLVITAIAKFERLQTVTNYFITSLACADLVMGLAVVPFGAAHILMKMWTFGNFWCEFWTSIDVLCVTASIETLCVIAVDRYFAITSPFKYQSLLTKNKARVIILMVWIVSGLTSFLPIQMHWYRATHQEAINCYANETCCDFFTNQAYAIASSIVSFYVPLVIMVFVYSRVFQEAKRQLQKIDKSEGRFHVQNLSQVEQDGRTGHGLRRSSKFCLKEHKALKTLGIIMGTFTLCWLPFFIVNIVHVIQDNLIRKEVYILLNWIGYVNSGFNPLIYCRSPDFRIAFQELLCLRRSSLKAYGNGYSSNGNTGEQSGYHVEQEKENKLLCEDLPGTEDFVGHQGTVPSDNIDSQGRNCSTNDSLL
rCAG RNA binder – binders of r(CAG) RNA repeats, primary screen, biochemical, fluorescence | AID 651821, 2012 | hit rate 1.3% among 370,000 | inhibition, % at 3 µM | r(CAG) RNA repeat, TO-PRO-1 dye displacement fluorescence;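 active = inhibition above the plate cutoff, the mean of all test compounds on that plate plus 3 SD, cut at about 35% in these data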;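 also: 0% = DMSO alone and 100% = 100 µM mitoxantrone as full dye displacement; higher means more dye released from RNA so lower well fluorescence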
V-ATPase pHluor – regulators of yeast V-ATPase proton pumping, primary screen, pHLuorin cytosolic pH fluorescence | response, % at 10 µM | hit rate 0.37% among 350,000 | S. cerevisiae | AID 504577, 2011; in the data active = response mostly above about 7.3%, no sharp cut-off; inactive = mostly below about 5.4%; also: actives read high
Granule exo inh – LAMP-1 surface exposure blockers, TALL-104 cells – cell-based, flow cytometry, MLPCN library, primary screen; TALL-104 LAMP-1 surface exposure; cells stimulated with thapsigargin and PMA; hit rate 0.66% among 360,000; inhibition, % at 10 µM;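 active = inhibition above about 55%, limit read from the data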
MPTP block – mitochondrial permeability transition pore inhibitors, primary screen, biochemical, isolated mouse mitochondria, absorbance | hit rate 1.4% among 360,000 | inhibition, % at 10 µM | Ca2+ swelling absorbance, 30 min;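 active = inhibition of 50% or more, scaled per plate between neutral and stimulator controls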;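 also: 0% = DMSO wells given calcium and 100% = 1 mM EGTA wells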
T cell HTS – modulators of CD8 T cell-vesicle binding, primary screen, mouse 2C CD8+ T cells, flow cytometry. 2C CD8+ T cell-vesicle binding; stronger effect = lower value. response (vesicle binding), % at 7 µM. hit rate 0.068% among 330,000;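 active = response, share of CD8 T cells binding vesicles, and their 90th percentile fluorescence all below set limits, cut at about 80% in these data, passing the limit was not always enough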;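 also: values below 100% mean blocked vesicle binding to the CD8+ T cells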
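Benchmarks: naked versus QL9-loaded vesicles / Assay system: purified 2C TCR transgenic mouse naive CD8+ T cells / Technique: high-throughput flow cytometry with anti-B7-1 and anti-CD8 staining / Timing: Cell–vesicle co-incubation 1.5 h at 37 °C, staining 20 min on ice / Read-out: percent CD8+ FL2 mean versus row control / Probe or stimulus: QL9-loaded Drosophila micro-vesicles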
Beta2AR ag CP1 – beta2AR agonists via receptor internalization, confirmation, cell-based, FAP fluorogen, flow cytometry, single point, cherry pick 1; shares compounds with B2AR ag; Am2.2-beta2AR cells, FAP surface receptor; stronger effect = lower value; percent response (surface receptor), % at 10 µM; hit rate 25% among 1,100;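 active = surface receptor percent response at or below 58%, roughly 3 SD from nonfluorescent compounds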
FAP fluor counter – flagged in Am2.2 fluorescence counterscreen for beta-2AR agonists; AID 588765; Am2.2 cells, FAP fluorogen flow cytometry; stronger effect = lower value; 1,100 tested, under 10 active; shares compounds with B2AR ag; calls only at 10 µM;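 active = percent response below a set limit in fluorescence channel 1 and below 50% in channel 8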
The depositor's hits bear a star; i = inactive; . = no result given.

SMILES	B2AR ag	rCAG RNA binder	V-ATPase pHluor	Granule exo inh	MPTP block	T cell HTS	Beta2AR ag CP1	FAP fluor counter
COc1ccc(OC)c(C(=O)NC(CC(N)=O)c2ccc(N3CCN(c4ccccn4)CC3)c([N+](=O)[O-])c2)c1 (stereo not drawn)	16.1	0.7	-0.3	-4.5	-2.3	342.7	141.0	i
Cc1ccc(C=Nn2c(-c3n[nH]c4c3CCC4)n[nH]c2=S)o1	.	6.5	.	.	.	.	.	.
CCOC(=O)C1(CCc2ccccc2)CCN(Cc2ccc(OC)cc2)CC1	-6.9	-7.0	4.7	0.6	0.2	195.5	.	.
CC1C[C@@]2(NC(=O)NC2=O)C(C)CN1C (stereo partly drawn)	46.2*	1.1	-7.3	2.3	16.7	627.9	108.1	i
COCCNC(=S)N/N=C(\C)c1ccc(Cl)s1	5.1	-2.7	-4.6	7.2	1.9	171.5	107.7	i
COC(=O)/C=C1\OC(C)c2ccccc21 (stereo not drawn)	.	3.7	.	.	.	.	.	.
NC(=S)N=Nc1c(O)n(Cc2ccc(F)cc2)c2ccccc12	-2.7	12.4	-3.0	-8.0	3.6	101.1	101.8	i
Cc1ccc(NC(=O)c2ccccc2)cc1	-2.6	0.7	-2.9	0.4	2.5	545.5	.	.
Cc1ccc2c(c1)C(=O)C(=O)N2CCCOc1ccccc1C	42.3*	-3.4	2.5	52.0	-0.1	497.7	91.3	i
COC(=O)c1ccc(CNC(=O)c2cc(COc3cncc(Cl)c3)on2)cc1	-2.4	-2.2	0.8	-1.9	-0.5	106.1	115.1	i
COc1ccc(N/N=C(/C#N)S(=O)(=O)c2nsc(C)c2C#N)cc1	11.7	32.5	-3.8	-6.3	0.7	210.6	.	.
CN(C)c1ccc(C(=O)OCC(=O)Nc2ccc(S(N)(=O)=O)cc2)cc1	47.5*	6.2	1.1	-8.1	0.2	305.4	83.4	i
CCCCC(=O)Nc1ccc(C(=O)N2CCCC(C(=O)OCC)C2)cc1 (stereo not drawn)	61.5*	1.9	-4.3	-5.6	-1.0	156.2	40.6*	i
CCCCN(CCCC)c1nc(OC)nc(-n2nnc(C(C)=O)c2C)n1	73.5*	-7.2	0.5	-1.4	-2.1	164.0	25.0*	i
Cn1c(CNc2nc(-c3ccccc3)cs2)nnc1SCC(=O)N1CCc2ccccc21	46.5*	1.4	-1.4	-3.5	1.8	157.6	72.7	i
CC(C)c1nnc(NC(=O)CCS(=O)(=O)c2nc(-c3cccs3)cc(C(F)(F)F)n2)s1	96.7*	-2.8	-2.0	23.7	2.2	i	54.8*	i
CC1(C)Cc2c(c(N3CCCC3)nc3sc4c(N5CCN(CCO)CC5)ncnc4c23)CO1	71.1*	3.1	-1.1	1.4	1.2	498.6	46.4*	i
O=C(OCc1cn(Cc2ccccc2C(F)(F)F)nn1)N1CCOCC1	.	-0.2	.	.	.	.	.	.
O=C(COc1ccc(S(=O)(=O)N2CCOCC2)cc1)Nc1ccc2c(c1)OCCO2	5.0	0.2	-2.9	-5.0	-1.6	399.8	85.4	i
Cc1ccc(NC(=O)c2ccc3c(c2)C(=O)N(CC2CCCO2)C3=O)cc1C (stereo not drawn)	7.1	-0.8	-2.1	-4.4	-0.8	402.8	113.0	i
CC(=O)Nc1ccc(NC(=O)CSc2nc(=O)n(Cc3ccncc3)c3c2CCC3)cc1	-0.6	-1.2	-1.2	1.3	-1.1	215.7	.	.
C(=N\Nc1nncc2ccccc12)/c1cccnc1	.	1.8	.	.	.	.	.	.
COC[C@H]1CCCN1c1ccc2c(c1)O[C@H]1CCN(C1)S2(=O)=O	.	0.7	.	.	.	.	.	.
Cc1ccc(-c2nc(NC(=O)c3nn(C)cc3[N+](=O)[O-])sc2C)cc1C	79.9*	1.1	-2.0	-0.8	-1.6	245.8	48.0*	i
CC(C)(C)C(=O)Nc1ccc(C(=O)NNC(=O)c2ccccc2)cc1	2.5	-3.0	2.0	-1.1	-0.7	182.3	.	.
SMILES	B2AR ag	rCAG RNA binder	V-ATPase pHluor	Granule exo inh	MPTP block	T cell HTS	Beta2AR ag CP1	FAP fluor counter
COc1ccc(CC(=O)Nc2ccc(-c3cn4ccccc4n3)cc2)cc1	92.5*	9.1	1.7	-1.0	-1.1	507.3	19.0*	i
COC(=O)[C@]12C[C@H](CC(=O)NCc3cccs3)C(=O)N(Cc3cccc4ccccc34)C1=C[C@H](C1CCCC1)O[C@@H]2C	.	10.4	.	.	.	.	.	.
Cc1cc(Br)c2nc(-c3ccc(F)cc3)c(Cc3cccc(Cl)c3)n2c1	.	9.2	.	.	.	.	.	.
CCCN(CCC)S(=O)(=O)c1ccc(Cl)c([N+](=O)[O-])c1	43.6*	-0.9	-2.8	1.3	0.5	341.0	106.5	i
Nc1c(C(=O)c2ccc(Cl)cc2)sc2nsc(SCCN3CCOCC3)c12	-249.1	-0.1	0.7	52.7	12.0	990.6	.	.
COc1cc(-c2cccs2)cc(=O)c2c(C)oc(C)c12	-12.2	29.6	-3.0	-1.2	4.6	721.7	112.3	i
O=C(NCCNc1ccc([N+](=O)[O-])cc1)c1ccccc1Br	46.1*	2.3	-1.5	-2.8	0.7	295.8	105.0	i
C=CCN(CC#Cc1ccccc1)Cc1ccc2c(c1)OCO2	.	0.6	.	.	.	.	.	.
COC(=O)C[C@@H]1CC[C@@H]2[C@@H](COc3ccc(NC(=O)Nc4ccc(F)cc4)cc3C(=O)N2C)O1	.	5.9	.	.	.	.	.	.
CC(C)Oc1ccc(/C=N/NC(N)=S)cc1	-4.7	-0.4	-0.9	1.4	0.3	234.6	92.4	i
COc1ccc(-n2nc3c(N4CCC(C(=O)NCc5ccco5)CC4)nnc(C)c3c2C)cc1	7.3	.	4.5	-0.8	1.5	459.2	98.1	i
CC1(C)Cc2c(c(-c3ccco3)nc3sc4c(NCCO)ncnc4c23)CO1	100.5*	20.8	-0.2	-1.1	1.6	253.7	16.4*	i
COC(=O)CC[C@@H](/C=C/C(=O)OC(C)(C)C)Sc1ccc(C(C)(C)C)cc1	.	2.8	.	.	.	.	.	.
COC(=O)c1ccc(COc2cc(O)c3c(c2)OC(C)(C)CC3=O)cc1	45.5*	4.6	-2.9	2.4	1.9	237.8	106.0	i
NC(=O)c1ccccc1OCc1nnc(-c2ccccc2Br)o1	-9.8	3.7	-2.0	-0.8	0.4	441.7	119.0	i
COc1ccc(S(=O)(=O)N(Cc2cccnc2)Cc2cc3ccccc3[nH]c2=O)cc1	-4.6	4.5	1.6	17.2	0.9	444.0	152.1	i
CC(=O)c1oc2ccccc2c1NC(=O)CCCN1C(=O)c2ccccc2C1=O	67.6*	-0.2	-2.2	-4.9	0.8	255.9	100.8	i
